PAFAH1B2 inh – PAFAH1B2 enzyme inhibitors, primary screen, biochemical, fluorescence polarization, human; inhibition, % at 3.39 µM; Platelet-activating factor acetylhydrolase IB subunit alpha2 (Homo sapiens), P68402; 340,000 compounds, 1.2% hits; recombinant PAFAH1B2, FP-rhodamine activity probe;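 active = inhibition above the mean of all tested compounds plus 3 SD, cut at about 24% in these data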
pPAFAH inh – pPAFAH enzyme inhibitors, primary screen, biochemical, fluorescence polarization, human; Platelet-activating factor acetylhydrolase (Homo sapiens), Q13093; recombinant pPAFAH, FP-rhodamine probe fluorescence polarization; inhibition, % at 3.39 µM; 330,000 compounds, 1.5% hits; AID 463082, 2010;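 active = inhibition above the mean inhibition across the screen plus 3 SD, cut at about 25% in these data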;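 also: inhibitors block binding of the rhodamine activity-based probe so polarization drops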
PAFAH2 inh – PAFAH2 enzyme inhibitors, primary screen, biochemical, fluorescence polarization, human. Platelet-activating factor acetylhydrolase 2, cytoplasmic (Homo sapiens), Q99487. recombinant PAFAH2, FP-rhodamine activity probe. inhibition, % at 3.39 µM. 340,000 compounds, 0.99% hits. AID 492956, 2010;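 active = inhibition above the mean over all tested compounds plus 3 SD, cut at about 30% in these data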;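 also: inhibitors block probe labeling of enzyme so polarization drops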
PAFAH1B3 FP inh – PAFAH1B3 enzyme inhibitors, primary screen, biochemical, fluorescence polarization, human; inhibition, % at 3.39 µM; 340,000 compounds, 0.28% hits; recombinant PAFAH1B3, FP-rhodamine probe; Platelet-activating factor acetylhydrolase IB subunit alpha1 (Homo sapiens), Q15102; AID 492972, 2010;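 active = inhibition above the screen-wide average of all tested compounds plus 3 SD, cut at about 25% in these data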
Target sequence (Q15102 whole entry, looked up): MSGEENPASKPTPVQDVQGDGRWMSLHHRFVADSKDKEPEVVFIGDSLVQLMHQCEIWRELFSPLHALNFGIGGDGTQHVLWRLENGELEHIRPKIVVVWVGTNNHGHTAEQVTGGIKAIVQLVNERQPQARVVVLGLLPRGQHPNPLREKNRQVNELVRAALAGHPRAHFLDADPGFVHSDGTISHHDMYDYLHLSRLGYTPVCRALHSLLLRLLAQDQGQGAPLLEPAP
RBBP9 inh – human RBBP9 inhibitors, primary screen, biochemical, fluorescence polarization, FP-Rh probe, HTS | recombinant RBBP9 | inhibition, % at 7.94 µM | 220,000 compounds, 0.2% hits | AID 1515, 2009;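 active = inhibition above the campaign mean of all tested compounds plus 3 SD, cut at about 14% in these data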
Target sequence (O75884 whole entry, looked up): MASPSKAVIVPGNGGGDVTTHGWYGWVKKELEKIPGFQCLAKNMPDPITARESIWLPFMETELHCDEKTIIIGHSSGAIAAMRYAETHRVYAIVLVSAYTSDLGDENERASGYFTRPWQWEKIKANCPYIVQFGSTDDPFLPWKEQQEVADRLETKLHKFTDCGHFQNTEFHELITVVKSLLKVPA
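Test system – recombinant human RBBP9 · Input – RBBP9 2.5 µM in dispensing solution, pre-mixing · Medium – Tris buffer pH 8.0, NaCl, Pluronic · Schedule – preincubation 30 min plus labeling 45 min at 25 °C · Measured by – fluorescence polarization · Measure – % inhibition · Controls – DMSO and no-protein wells · Replicates – one well per compound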
PAFAH2 FP conf – PAFAH2 enzyme inhibitors, confirmation, biochemical, fluorescence polarization, human. shares compounds with PAFAH2 inh. recombinant PAFAH2, FP-rhodamine activity probe. inhibition, % at 3.39 µM. 2,300 compounds, 65% hits;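 active = mean inhibition over three repeats above a set limit taken from the earlier primary screen, cut at about 30% in these data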;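 also: inhibitor blocks binding of rhodamine activity probe so polarization falls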
Numbers stand for hits. Shown are actives, neighbours in structure and some others; about 2.7% of the full set was active somewhere.

`Cc1nc(C)c(C(=O)OCC(=O)Nc2cccc(C)c2C)s1` gave PAFAH1B2 inh inactive, pPAFAH inh inactive, PAFAH2 inh 66, PAFAH1B3 FP inh inactive and PAFAH2 FP conf 51.
CC1CCCC(NC(=O)COC(=O)c2ccc3c(c2)OCCO3)C1C (stereo not given) was read as PAFAH1B2 inh inactive, pPAFAH inh inactive, PAFAH2 inh 83.6, PAFAH1B3 FP inh inactive and PAFAH2 FP conf 76.5.
For CC(C)CCSc1nc(N)c(C#N)cc1C#N the results were PAFAH1B2 inh inactive, pPAFAH inh inactive, PAFAH2 inh inactive, PAFAH1B3 FP inh inactive and RBBP9 inh inactive.
Screening O=C(COC(=O)c1n[nH]c2ccccc12)NC1CCCCC1 returned PAFAH1B2 inh inactive, pPAFAH inh inactive, PAFAH2 inh 79.6, PAFAH1B3 FP inh inactive and PAFAH2 FP conf 68.5.
`Cc1ccc(S(=O)(=O)N2CCOCC2)cc1NC(=O)COC(=O)/C=C/c1ccc(F)cc1` gave PAFAH1B2 inh inactive, pPAFAH inh inactive, PAFAH2 inh 52.6, PAFAH1B3 FP inh inactive and PAFAH2 FP conf 47.2.
For Cc1ccc(C(=O)OCC(=O)Nc2ccc3c(c2)OCCO3)cc1C the results were PAFAH1B2 inh inactive, PAFAH2 inh 58.2, PAFAH1B3 FP inh inactive and PAFAH2 FP conf 51.6.
`CCCOc1cccc(-c2nc3ccccc3c(=O)o2)c1` gave PAFAH1B2 inh inactive, pPAFAH inh inactive, PAFAH2 inh 64, PAFAH1B3 FP inh inactive, RBBP9 inh inactive and PAFAH2 FP conf 59.
`CCN(CC)S(=O)(=O)c1ccc2c(c1)nc(CCC(=O)OCC(=O)Nc1cc(OC)cc(OC)c1)n2C` gave PAFAH1B2 inh inactive, pPAFAH inh inactive, PAFAH2 inh 52, PAFAH1B3 FP inh inactive, RBBP9 inh inactive and PAFAH2 FP conf 36.
Cc1ccc(N=C2NC(=O)/C(=C/c3cccnc3)S2)cc1C was read as PAFAH1B2 inh inactive, pPAFAH inh inactive, PAFAH2 inh 32, PAFAH1B3 FP inh inactive, RBBP9 inh inactive and PAFAH2 FP conf inactive.
O=C(COC(=O)/C=C/c1ccc(F)cc1)NCc1ccc2c(c1)OCO2 was read as PAFAH1B2 inh inactive, pPAFAH inh inactive, PAFAH2 inh inactive and PAFAH1B3 FP inh inactive.
`CC1(OC(=O)CCc2ccccc2)C(=O)C=C2C=C(c3ccc(C#N)cc3)N(C3CC3)C=C2C1=O` (stereo not given) gave PAFAH1B2 inh inactive, pPAFAH inh inactive, PAFAH2 inh inactive and PAFAH1B3 FP inh inactive.
Screening COC(=O)c1ccc(NS(=O)(=O)c2c(C)[nH]c(C)c2C(=O)N2CCCC2)cc1 returned PAFAH1B2 inh inactive, pPAFAH inh inactive, PAFAH2 inh inactive and PAFAH1B3 FP inh inactive.
C=C/C(C)=C/CC1C(=C)CCC2C(C)(C(=O)O)CCCC12C (stereo not given) was read as PAFAH1B2 inh inactive, pPAFAH inh inactive, PAFAH2 inh inactive and PAFAH1B3 FP inh inactive.
Screening CC(C)(C)OC(=O)NC1CC2CCCC(C1)N2Cc1ccccc1 (stereo not given) returned PAFAH1B2 inh inactive, PAFAH2 inh inactive and PAFAH1B3 FP inh inactive.
Screening Cc1oc2c(c1C(=O)NC(Cc1c[nH]c3ccccc13)C(=O)O)CCCC2 (stereo not given) returned PAFAH1B2 inh inactive, pPAFAH inh inactive, PAFAH2 inh 39.2, PAFAH1B3 FP inh inactive, RBBP9 inh inactive and PAFAH2 FP conf inactive.
Screening CNS(=O)(=O)c1cccc(C(=O)OCC(=O)Nc2ccc(OC)cc2[N+](=O)[O-])c1 returned PAFAH1B2 inh inactive, pPAFAH inh inactive, PAFAH2 inh 31, PAFAH1B3 FP inh inactive, RBBP9 inh inactive and PAFAH2 FP conf inactive.
For COC(C(=O)Nc1ccnn1C1CCN(Cc2cnn(C)c2)CC1)c1ccccc1 (stereo not given) the results were PAFAH1B2 inh inactive, pPAFAH inh inactive, PAFAH2 inh inactive and PAFAH1B3 FP inh inactive.
Screening Cc1ccc(NC(=O)CN(C)C(=O)COC(=O)c2nc3nccc(C)n3n2)cc1 returned PAFAH1B2 inh inactive, pPAFAH inh inactive, PAFAH2 inh inactive and PAFAH1B3 FP inh inactive.
